The source made the active and inactive calls.
Legend:
[1] = biological target: T1, G-protein coupled receptor 84 (Homo sapiens, UniProt Q9NQS5); experiment: Antagonist activity at Gi coupled human GPR84 expressed in CHO cells assessed as inhibition of decanoic acid-induced receptor activation at 10 uM; assay type: cell-based
[2] = biological target: Free fatty acid receptor 1 (Homo sapiens, UniProt O14842); experiment: Agonist activity at Gq protein coupled human FFAR1 expressed in human 1321N1 cells assessed as induction of intracellular calcium level at 10 uM measured at 1.2 secs time interval by Fluo-4-AM dye based fluorescence assay; assay type: functional, cell-based
Free fatty acid receptor 1, sequence (O14842 whole entry): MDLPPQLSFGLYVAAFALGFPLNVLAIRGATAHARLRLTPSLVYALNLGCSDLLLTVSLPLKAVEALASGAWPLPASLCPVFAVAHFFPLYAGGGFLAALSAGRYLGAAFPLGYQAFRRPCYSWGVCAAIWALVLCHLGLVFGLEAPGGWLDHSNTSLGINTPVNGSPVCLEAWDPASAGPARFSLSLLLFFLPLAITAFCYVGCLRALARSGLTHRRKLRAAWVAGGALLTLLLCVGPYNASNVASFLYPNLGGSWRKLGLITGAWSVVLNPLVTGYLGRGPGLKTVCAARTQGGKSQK
Summary of the method: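 1321N1 astrocytoma cells retrovirally expressing human FFAR1, 50,000 per well, loaded 60 min at rt in dark with 3 µM Fluo-4-AM and 0.06 % Pluronic F-127 in HBSS. Compounds at 10 µM final; antagonist mode uses 30 min preincubation before TUG-424 (final 1 µM). Fluorescence at 520 nm (excitation 485 nm), 90 reads at 1.2 s intervals. Normalized to TUG-424 at 10 µM (agonist) or 1 µM (antagonist).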

[3] = biological target: T1, G-protein coupled receptor 84; experiment: Agonist activity at Gi coupled human GPR84 expressed in CHO cells assessed as inhibition of forskolin-induced cAMP accumulation after 15 mins in presence of [3H]-cAMP by radiometric assay; assay type: functional, cell-based
Summary of the method: (§1)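 Forskolin (10 µM) added with or without test compound for 15 min. Cells lysed in hot (90 °C) EDTA/Triton X-100 solution. cAMP measured radiometrically with bovine adrenal binding protein and [³H]cAMP, expressed as % of forskolin-alone response.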

[4] = biological target: T2, Free fatty acid receptor 4 (Homo sapiens) (UniProt Q5NUL3); experiment: Agonist activity at human FFAR4 expressed in CHO cells assessed as beta-arrestin recruitment at 10 uM after 90 mins by beta-galactosidase complementation assay; assay type: cell-based
T2 sequence (whole entry): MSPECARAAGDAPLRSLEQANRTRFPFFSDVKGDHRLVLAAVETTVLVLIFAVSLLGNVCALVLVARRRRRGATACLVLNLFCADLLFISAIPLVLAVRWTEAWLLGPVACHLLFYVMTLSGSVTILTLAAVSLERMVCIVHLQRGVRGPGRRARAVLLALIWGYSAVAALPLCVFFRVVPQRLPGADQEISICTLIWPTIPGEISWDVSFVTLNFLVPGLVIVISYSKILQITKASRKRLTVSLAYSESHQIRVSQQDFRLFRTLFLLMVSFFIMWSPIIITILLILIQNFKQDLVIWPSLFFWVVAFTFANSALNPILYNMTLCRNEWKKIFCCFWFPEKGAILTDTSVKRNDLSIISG
Summary of the method: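 Human FFAR4 in CHO β-galactosidase complementation cells, 30,000 per well, serum-free F12 ~4 h before assay; final DMSO 1 %, compounds 10 µM. Agonist mode: 90 min with agonist, then detection 60 min rt dark; luminescence. 3–4 experiments in duplicate.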

[5] = biological target: T1, G-protein coupled receptor 84; experiment: Agonist activity at Gi coupled human GPR84 expressed in CHO cells assessed as inhibition of forskolin-induced cAMP accumulation at 10 uM after 15 mins in presence of [3H]-cAMP by radiometric assay relative to decanoic acid; assay type: functional, cell-based; summary of the method: as §1
[6] = biological target: T2, Free fatty acid receptor 4 (Homo sapiens); experiment: Antagonist activity at human FFAR4 expressed in CHO cells assessed as inhibition of TUG-89-induced beta-arrestin recruitment at 10 uM preincubated for 30 mins followed by TUG-89 addition measured after 90 mins by beta-galactosidase complementation assay; assay type: cell-based
[7] = biological target: T1, G-protein coupled receptor 84; experiment: Agonist activity at human GPR84 expressed in CHO cells assessed as beta-arrestin recruitment after 90 mins by beta-galactosidase complementation assay; assay type: cell-based
Summary of the method: (§2)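 CHO cells co-expressing human GPR84–β-galactosidase fragment and β-arrestin–complementary fragment, 20,000 per well. Compounds in DMSO (final ≤1 %) added for 90 min, then detection reagent for 60 min at rt; luminescence read. Three to five independent experiments in duplicate.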

[8] = biological target: T1, G-protein coupled receptor 84; experiment: Agonist activity at human GPR84 expressed in CHO cells assessed as beta-arrestin recruitment at 10 uM after 90 mins by beta-galactosidase complementation assay relative to embelin; assay type: cell-based; summary of the method: as §2

T1 sequence (Q9NQS5 whole entry): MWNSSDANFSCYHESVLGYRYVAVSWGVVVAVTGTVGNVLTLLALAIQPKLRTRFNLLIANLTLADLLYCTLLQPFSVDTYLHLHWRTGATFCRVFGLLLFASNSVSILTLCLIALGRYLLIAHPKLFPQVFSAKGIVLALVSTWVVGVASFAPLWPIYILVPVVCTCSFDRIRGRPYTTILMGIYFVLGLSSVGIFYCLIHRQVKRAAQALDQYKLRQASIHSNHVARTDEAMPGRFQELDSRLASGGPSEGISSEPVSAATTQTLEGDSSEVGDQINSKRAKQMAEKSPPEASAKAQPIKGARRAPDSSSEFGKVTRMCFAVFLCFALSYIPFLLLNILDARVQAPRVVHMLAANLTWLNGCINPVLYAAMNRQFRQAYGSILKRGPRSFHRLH

Row | SMILES | inhibition [1] | Activity [2] | EC50 [3] | Activity [4] | Emax [5] | inhibition [6] | EC50 [7] | Emax [8]
1 | Cc1ccc2c(Cc3c[nH]c4cc(C)ccc34)c[nH]c2c1 | inactive | inactive | > 10 µM | inactive | -22% | inactive | – | –
2 | N#Cc1ccc2[nH]cc(Cc3c[nH]c4ccc(C#N)cc34)c2c1 | inactive | inactive | ≥ 10 µM | inactive | 49% | inactive | – | –
3 | O=C(O)c1ccc2[nH]cc(Cc3c[nH]c4ccccc34)c2c1 | inactive | inactive | > 10 µM | inactive | 5% | inactive | – | –
4 | Clc1cc(Cl)c2c(Cc3c[nH]c4cc(Cl)cc(Cl)c34)c[nH]c2c1 | inactive | inactive | ≥ 10 µM | inactive | 51% | inactive | – | –
5 | COc1ccc2c(Cc3c[nH]c4cc(OC)ccc34)c[nH]c2c1 | inactive | inactive | > 10 µM | inactive | 31% | inactive | – | –
6 | O=C1Nc2ccc(F)cc2/C1=C/c1c[nH]c2ccc(F)cc12 | inactive | inactive | > 10 µM | inactive | 5% | inactive | – | –
7 | COc1ccc2[nH]cc(CC3C(=O)Nc4ccccc43)c2c1 (centres undefined) | inactive | inactive | > 10 µM | inactive | -21% | inactive | – | –
8 | COc1cccc2c(Cc3c[nH]c4c(OC)cccc34)c[nH]c12 | inactive | inactive | > 10 µM | inactive | 18% | inactive | – | –
9 | O=Cc1ccc2[nH]cc(Cc3c[nH]c4ccc(C=O)cc34)c2c1 | inactive | inactive | > 10 µM | inactive | -4% | inactive | – | –
10 | Cc1ccccc1C#Cc1ccc(CCC(=O)O)cc1 | – | inactive | – | – | – | – | – | –
11 | COc1cccc2[nH]cc(Cc3c[nH]c4cccc(OC)c34)c12 | inactive | inactive | ≥ 10 µM | inactive | 47% | inactive | – | –
12 | c1ccc(COc2ccc3[nH]cc(Cc4c[nH]c5ccc(OCc6ccccc6)cc45)c3c2)cc1 | inactive | inactive | > 10 µM | inactive | 36% | inactive | – | –
13 | Cc1ccc2[nH]cc(Cc3c[nH]c4ccc(C)cc34)c2c1 | – | inactive | ≥ 10 µM | inactive | 45% | inactive | ≥ 10 µM | 49%
14 | Cc1cccc2[nH]cc(Cc3c[nH]c4cccc(C)c34)c12 | – | inactive | 0.987 µM | inactive | 112% | inactive | > 10 µM | 24%
15 | O=[N+]([O-])c1ccc(C(c2c[nH]c3ccccc23)c2c[nH]c3ccccc23)cc1 | inactive | inactive | > 10 µM | inactive | 6% | inactive | – | –
16 | O=C1Nc2ccc(F)cc2C1Cc1c[nH]c2ccc(F)cc12 (centres undefined) | inactive | inactive | > 10 µM | inactive | 16% | inactive | – | –
17 | Clc1ccc2[nH]cc(Cc3c[nH]c4ccc(Cl)cc34)c2c1 | – | inactive | 4.96 µM | inactive | 86% | inactive | – | –

Row | SMILES | inhibition [1] | Activity [2] | EC50 [3] | Activity [4] | Emax [5] | inhibition [6] | EC50 [7] | Emax [8]
18 | Fc1cc2[nH]cc(Cc3c[nH]c4cc(F)c(F)cc34)c2cc1F | – | inactive | 0.187 µM | inactive | 121% | inactive | 10.3 µM | 92%
19 | Fc1cc2c(Cc3c[nH]c4cc(Cl)c(F)cc34)c[nH]c2cc1Cl | – | – | 10.8 µM | inactive | 83% | inactive | 3.98 µM | 181%
20 | Fc1ccc2c(Cc3c[nH]c4cc(F)ccc34)c[nH]c2c1 | – | inactive | 0.625 µM | inactive | 89% | inactive | 7.53 µM | 48%
21 | Brc1ccc2[nH]cc(Cc3c[nH]c4ccc(Br)cc34)c2c1 | – | inactive | 3.44 µM | inactive | 106% | inactive | – | –
22 | O=C1Nc2ccccc2C1Cc1ccc2[nH]ccc2c1 (centres undefined) | inactive | inactive | > 10 µM | inactive | 7% | inactive | – | –
23 | COC(=O)c1ccc2[nH]cc(Cc3c[nH]c4ccc(C(=O)OC)cc34)c2c1 | inactive | inactive | > 10 µM | inactive | 11% | inactive | – | –
24 | O=[N+]([O-])c1ccc2[nH]cc(Cc3c[nH]c4ccc([N+](=O)[O-])cc34)c2c1 | inactive | inactive | > 10 µM | inactive | 31% | inactive | – | –
25 | Fc1ccc(C(c2c[nH]c3ccccc23)c2c[nH]c3ccccc23)cc1 | inactive | inactive | > 10 µM | inactive | 8% | inactive | – | –
26 | Fc1cc2cc[nH]c2cc1F | – | – | > 10 µM | – | – | – | 2.97 µM | –
27 | COc1ccc(C(c2c[nH]c3ccccc23)c2c[nH]c3ccccc23)cc1 | inactive | inactive | > 10 µM | inactive | -3% | inactive | – | –
28 | COC(=O)c1ccc2[nH]cc(Cc3c[nH]c4ccccc34)c2c1 | – | inactive | 10 µM | inactive | 57% | inactive | – | –
29 | COc1ccc2[nH]cc(CC3C(=O)Nc4ccc(F)cc43)c2c1 (centres undefined) | inactive | inactive | > 10 µM | inactive | -10% | inactive | – | –
30 | Clc1ccc(C(c2c[nH]c3ccccc23)c2c[nH]c3ccccc23)cc1 | inactive | inactive | > 10 µM | inactive | -4% | inactive | – | –
31 | Fc1ccc2[nH]cc(Cc3c[nH]c4ccccc34)c2c1 | – | inactive | – | inactive | 115% | inactive | – | 72%
32 | O=C1Nc2ccccc2C1=Cc1c[nH]c2ccc(F)cc12 | inactive | inactive | > 10 µM | inactive | -1% | inactive | – | –
33 | COc1ccc2[nH]cc(/C=C3\C(=O)Nc4ccccc43)c2c1 | inactive | inactive | > 10 µM | inactive | -10% | inactive | – | –
